Data set [1] can be described thus: Selectivity ratio of IC50 for ER/PR/HER2 deficient human MDA-MB-231 cells to IC50 for human MCF7 cells. The data set is classed as functional. The method in brief:
(§1)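 Ratio is IC50 in reference line over IC50 in sensitive line. […] Cells in DMEM with 5% calf serum at 37 °C. At least two experiments, triplicate cultures; assay accepted when relative SD < 10%.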

Data set [2] deals with MDA-MB-468. The data set is described as follows: Antiproliferative activity against ER/PR/HER2 deficient human MDA-MB-468 cells after 72 hrs by SRB assay. The data set is classed as functional, cell-based. The following applies: MDA-MB-468, 72 h. The procedure, abridged: (§2)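 SRB antiproliferative assay (modified NCI protocol). Cells seeded per well (SK-BR-3, MDA-MB-231, T47D, HT-1080, HT-1080 CYP1A1 and empty-vector: 3.0 x 10^3; MDA-MB-468: 5.0 x 10^3; MCF7: 7.5 x 10^3), preincubated 24 h. DMSO-solubilized drug added at 0.75 to 1.0 x 10^5 nM, then 72 h. Fixed with cold 10% TCA, stained with 0.1% sulforhodamine B, absorbance read at 530-565 nm. At least two experiments, triplicate cultures.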

For data set [3], the system named is T47D. In words: Antiproliferative activity against ER/PR/HER2 expressing human T47D cells after 72 hrs by SRB assay. The data set is classed as functional, cell-based. The procedure, abridged:
as §2
For orientation: In SRB staining, fixed cells bind dye roughly in proportion to their protein.

Data set [4] is described as follows: Selectivity ratio of IC50 for ER/PR/HER2 deficient human MDA-MB-231 cells to IC50 for ER/PR/HER2 expressing human T47D cells. Type of data set: functional. The procedure, abridged: as §1
Data set [5] can be described thus: Selectivity ratio of IC50 for ER/PR/HER2 deficient human MDA-MB-231 cells to IC50 for ER/PR deficient and HER2 expressing human SKBR3 cells. The data set is classed as functional. The procedure, abridged: as §1
The subject of data set [6] is HT-1080. In words: Selectivity ratio of IC50 for HT1080 cells transfected with pCMV6-AC empty plasmid to IC50 for human HT1080 cells transfected with CYP1A1. The data set is classed as functional. The procedure, abridged: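 Ratio is IC50 (HT-1080 empty vector) over IC50 (HT-1080 CYP1A1). Both lines stably transfected (pCMV6-AC plasmids) and kept under G418 selection, seeded at 3.0 x 10^3 cells. IC50s from SRB antiproliferative assay.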

Data set [7] concerns HT-1080. The data set is described as follows: Antiproliferative activity against human wild type HT1080 cells after 72 hrs by SRB assay. Type of data set: functional, cell-based. The following applies: HT-1080, 72 h. The method in brief:
as §2

The test system of data set [8] is SK-BR-3. The data set is described as follows: Antiproliferative activity against ER/PR deficient and HER2 expressing human SKBR3 cells after 72 hrs by SRB assay. Type of data set: functional, cell-based. Particulars: SK-BR-3, 72 h; call rule not given here. The method in brief:
as §2

Data set [9] is described as follows: Selectivity ratio of IC50 for ER/PR/HER2 deficient human MDA-MB-231 cells to IC50 for ER/PR/HER2 deficient human MDA-MB-468 cells. Type of data set: functional. The procedure, abridged: as §1
Data set [10] relates to HT-1080. The data set is described as follows: Antiproliferative activity against human HT1080 cells transfected with CYP1A1 after 72 hrs by SRB assay. Particulars: HT-1080, 72 h. Type of data set: functional, cell-based. The method in brief:
as §2

Data set [11] concerns HT-1080. In words: Antiproliferative activity against human HT1080 cells transfected with pCMV6-AC empty plasmid after 72 hrs by SRB assay. The data set is classed as functional, cell-based. Particulars: HT-1080, 72 h. The method in brief: as §2
Data set [12] concerns MDA-MB-231. In words: Antiproliferative activity against ER/PR/HER2 deficient human MDA-MB-231 cells after 72 hrs by SRB assay. Type of data set: functional, cell-based. Particulars: MDA-MB-231, 72 h. The procedure, abridged: as §2
Data set [13] deals with T1, Cytochrome P450 1A1 (Homo sapiens, UniProt P04798).
T1 sequence (P04798 whole entry): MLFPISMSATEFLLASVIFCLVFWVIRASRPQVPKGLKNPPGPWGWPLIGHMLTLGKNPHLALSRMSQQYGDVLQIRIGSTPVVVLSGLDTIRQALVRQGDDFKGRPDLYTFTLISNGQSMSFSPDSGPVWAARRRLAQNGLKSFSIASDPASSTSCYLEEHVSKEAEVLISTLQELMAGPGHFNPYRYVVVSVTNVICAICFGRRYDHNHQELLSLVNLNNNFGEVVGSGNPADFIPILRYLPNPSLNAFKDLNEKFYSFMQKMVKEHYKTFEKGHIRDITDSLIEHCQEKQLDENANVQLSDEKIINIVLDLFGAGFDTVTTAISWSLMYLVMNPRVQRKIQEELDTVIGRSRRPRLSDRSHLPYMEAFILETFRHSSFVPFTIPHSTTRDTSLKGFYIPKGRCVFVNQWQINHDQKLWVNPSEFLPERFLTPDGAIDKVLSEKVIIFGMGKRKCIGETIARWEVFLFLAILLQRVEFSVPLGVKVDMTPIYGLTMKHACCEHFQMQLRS
In words: Inhibition of human supersomes CYP1A1-mediated 7-ethoxyresorufin conversion to fluorescent resorufin preincubated with 7-ethoxyresorufin for 5 mins followed by addition of NADPH regenerating system measured for 15 mins by EROD assay. Type of data set: ADME. The method in brief:
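EROD assay with human CYP1A1 supersomes containing reductase, in potassium phosphate buffer. Drug final 32–31 600 nM and 7-ethoxyresorufin 94–3 000 nM, with 0.35% DMSO, preincubated 5 min at 37 °C. Reaction started with NADPH-regenerating system and 0.15 pmol CYP1A1 in 150 µL. Initial velocity taken from 1–5 min; Vmax and Km from Lineweaver-Burk plot.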

Data set [14] has as its system MCF7. In words: Antiproliferative activity against human MCF7 cells after 72 hrs by SRB assay. The data set is classed as functional, cell-based. Particulars: MCF7, 72 h. The procedure, abridged: as §2
The subject of data set [15] is MCF7. In words: Antiproliferative activity against human MCF7 cells after 48 hrs by SRB assay. Type of data set: functional, cell-based. The following applies: MCF7, 48 h. The method in brief: (§3)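 SRB assay run as in the NCI screen with slight modifications. Seeding: HT-29 5.0 x 10^3, M21 3.5 x 10^3, MCF7 7.5 x 10^3 cells; cells preincubated 24 h. Drug in DMSO added at 0.75 to 1.0 x 10^5 nM for 48 h. TCA fixation, sulforhodamine B staining, absorbance 530-565 nm. At least two experiments in triplicate; runs accepted only when relative SD < 10%.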

Data set [16] deals with M21. The data set is described as follows: Antiproliferative activity against human M21 cells after 48 hrs by SRB assay. The following applies: M21, 48 h. Type of data set: functional, cell-based. The method in brief:
as §3

For data set [17], the system named is HT-29. The data set is described as follows: Antiproliferative activity against human HT-29 cells after 48 hrs by SRB assay. Type of data set: functional, cell-based. Particulars: HT-29, 48 h. The procedure, abridged:
as §3

Data set [18] can be described thus: Selectivity ratio of IC50 for human M21 cells to IC50 for human MCF7 cells. The data set is classed as functional. The procedure, abridged: as §1
The target of data set [19] is T1, Cytochrome P450 1A1. The data set is described as follows: Prodrug conversion assessed as human supersomes CYP1A1-mediated 3,5-dimethoxyphenyl 4-(2-oxoimidazolidin-1-yl)benzenesulfonate formation after 4 hrs by HPLC-MS analysis. Type of data set: ADME. The following applies: recombinant enzyme.
Data set [20] can be described thus: Selectivity ratio of IC50 for human HT-29 cells to IC50 for human MCF7 cells. Type of data set: functional. The procedure, abridged: as §1
Data set [21] concerns the target T1, Cytochrome P450 1A1. The data set is described as follows: Prodrug activation assessed as human supersomes CYP1A1-mediated 3,4,5-trimethoxyphenyl 4-(2-oxoimidazolidin-1-yl)benzenesulfonate formation after 4 hrs by HPLC-MS analysis. Type of data set: ADME. The following applies: recombinant enzyme.
Data set [22] has as its target T1, Cytochrome P450 1A1. The data set is described as follows: Prodrug activation assessed as time required for human supersomes CYP1A1-mediated 3,4,5-trimethoxyphenyl 4-(2-oxoimidazolidin-1-yl)benzenesulfonate formation after 4 hrs by HPLC-MS analysis. The data set is classed as ADME. The following applies: recombinant enzyme.

Structures are written as SMILES.

What is called IC50 is the concentration at which inhibition is half-maximal. The low end stands for inhibition by little substance, the high end for a need for much substance. One may read the Ki as the equilibrium dissociation constant of an inhibitor or competing ligand from its target. `COc1cc(OC)cc(OS(=O)(=O)c2ccc(N3CCNC3=O)cc2)c1`: the “Ratio IC50” value in [1] was 2.5; in data set [4] it was 1.1; in [5], 1.8; in [6], 1.8; in data set [9], 1.5. Moreover, the IC50 was 6.5 nM in data set [2]; 8.7 nM in [3]; 5.4 nM in data set [7]; 5.5 nM in data set [8]; 2.3 nM in data set [10]; 4.2 nM in data set [11]. Besides, the IC50 was 10 nM in data set [12] and 4 nM in data set [14]. In addition, the Ki entry in [13] is “Not Active”.

`CCCCN1CCN(c2ccc(S(=O)(=O)Oc3cc(OC)cc(OC)c3)cc2)C1=O`: the “Ratio IC50” value in data set [1] is greater than 2900; in data set [4], greater than 420; in data set [5] it was greater than 1900; in data set [6] it was 2600; in [18] it was greater than 5300; in data set [9], greater than 630. Besides, in data set [20], the “Ratio IC50” value is 1900. Moreover, the half-maximal inhibitory concentration (IC50) in data set [2] is 160 nM; in data set [3], 240 nM; in data set [15] it was 19 nM; in data set [16], greater than 100000 nM; in data set [7], 29000 nM; in data set [17] it was 36000 nM. In addition, the IC50 in data set [8] is 52 nM; in data set [10], 31 nM; in [11] it was 81000 nM; in data set [12], greater than 100000 nM; in data set [14] it was 35 nM. Besides, the Drug metabolism result in data set [19] is “Metabolite_Detected”; in data set [21], “Metabolite_Notdetected”. Further, the Time in data set [22] is 15 min. For the same compound, in [13] (read-out: Ki), the Ki came out at 490 nM.

Turning to `CCCN1CCN(c2ccc(S(=O)(=O)Oc3cc(OC)c(OC)c(OC)c3)cc2)C1=O`, the “Ratio IC50” value was 340 in data set [1]; 130 in data set [4]; 1300 in data set [5]; 5100 in data set [6]; 80 in data set [18]; 240 in [9]. In data set [20], the “Ratio IC50” value worked out at 110. The IC50 in data set [2] stood at 26 nM; in [3], 49 nM; in data set [15], 49 nM; in data set [16], 3900 nM; in data set [7], 6700 nM; in data set [17] it was 5600 nM. Further, the IC50 in data set [8] came to 5 nM; in [10], 16 nM; in data set [11] it was 82000 nM; in data set [12], 6000 nM; in [14] it was 18 nM. Besides, the Drug metabolism result in data set [21] is given as “Metabolite_Detected”. Also, the Time in [22] is 15 min. The Ki in data set [13] (read-out: Ki) was found to be 240 nM.

Source of the values: ChEMBL document CHEMBL4014335, “Activation of Phenyl 4-(2-Oxo-3-alkylimidazolidin-1-yl)benzenesulfonates Prodrugs by CYP1A1 as New Antimitotics Targeting Breast Cancer Cells” (J Med Chem, 2017).
